Values after ≈ are worked out from the molar mass of the structure shown.
Assays:
[1] = test system: Pseudomonas aeruginosa; test: Antibacterial activity against Pseudomonas aeruginosa PAO1 after 24 hrs by broth microdilution method; format: functional; settings: PAO1, 24 h
Outline: (§1)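 Broth microdilution per CLSI. Bacterial suspension adjusted to 1×10^6 CFU/mL in cation-adjusted Mueller–Hinton broth and mixed 1:1 with 2-fold serial compound dilutions. Final DMSO 2.5% v/v. Plates incubated at 35 °C with shaking at 140 rpm for 24 h.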

[2] = test system: Escherichia coli; test: Antibacterial activity against Escherichia coli after 24 hrs by broth microdilution method; format: functional; outline: as §1
[3] = test system: Escherichia coli; test: Antibacterial activity against tolC deficient Escherichia coli after 24 hrs by broth microdilution method; format: functional
Outline: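 Broth microdilution per CLSI guidelines. Inoculum adjusted to 1×10^6 CFU/mL in cation-adjusted Mueller–Hinton broth, added 1:1 to 2-fold serial compound dilutions; final DMSO 2.5% v/v. Plates incubated 35 °C, 140 rpm, 24 h.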

[4] = Dissociation constant, acidic pKa of compound by pH metric method; format: physicochemical
Outline: (§2)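 Potentiometric (pH-metric) titration on an automated titrator, Gold Standard pH metric assay, run in triplicate.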

[5] = target: DNA topoisomerase 4 subunit B (Escherichia coli K-12, UniProt P20083); test: Inhibition of Escherichia coli ParE
[6] = target: DNA gyrase subunit B (Escherichia coli, UniProt P0AES6); test: Inhibition of Escherichia coli GyrB (1 to 220 residues) expressed in Escherichia coli BL21(DE3)
[7] = Dissociation constant, basic pKa of compound by pH metric method; format: physicochemical; outline: as §2
[8] = test system: Pseudomonas aeruginosa; test: Antibacterial activity against Pseudomonas aeruginosa harboring MexABCDXY deletion mutant after 24 hrs by broth microdilution method; format: functional
Outline: (§3)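 Broth microdilution per CLSI. Bacterial suspensions adjusted to 1×10^6 CFU/mL in cation-adjusted Mueller–Hinton broth, mixed 1:1 with 2-fold serial compound dilutions (final DMSO 2.5% v/v). Incubation 35 °C, 140 rpm, 24 h.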

[9] = Growth inhibition of human A549 cells; format: cell-based
[10] = Dissociation constant, pKa of compound by pH metric method; format: physicochemical; outline: as §2
[11] = test system: Escherichia coli; test: Selectivity ratio of IC50 for Escherichia coli ParE to IC50 for Escherichia coli GyrB (1 to 220 residues) expressed in Escherichia coli BL21(DE3)
[12] = test system: Enterococcus faecalis; test: Antibacterial activity against Enterococcus faecalis ATCC 29212 after 24 hrs by broth microdilution method; format: functional; settings: ATCC 29212, 24 h; outline: as §1
[13] = test system: Staphylococcus aureus; test: Antibacterial activity against methicillin-resistant Staphylococcus aureus USA100 after 24 hrs by broth microdilution method; format: functional; settings: USA100, 24 h; outline: as §3
[14] = test system: Enterobacter cloacae; test: Antibacterial activity against Enterobacter cloacae ARC3528 after 24 hrs by broth microdilution method; format: functional; settings: ARC3528, 24 h; outline: as §1
[15] = test system: Staphylococcus aureus; test: Antibacterial activity against methicillin-resistant Staphylococcus aureus FQ-R after 24 hrs by broth microdilution method; format: functional; outline: as §3
[16] = test system: Staphylococcus aureus; test: Antibacterial activity against Staphylococcus aureus ATCC 29213 after 24 hrs in presence of 2% human albumin by broth microdilution method; format: functional; settings: ATCC 29213, 24 h
[17] = test system: Streptococcus pneumoniae; test: Antibacterial activity against Streptococcus pneumoniae ATCC 49619 after 24 hrs by broth microdilution method; format: functional; settings: ATCC 49619, 24 h; outline: as §1
[18] = test system: Acinetobacter baumannii; test: Antibacterial activity against Acinetobacter baumannii ARC3495 after 24 hrs by broth microdilution method; format: functional; settings: ARC3495, 24 h; outline: as §1
[19] = test system: Candida albicans; test: Antifungal activity against Candida albicans ATCC 90028 after 24 hrs by broth microdilution method; format: functional; settings: ATCC 90028, 24 h
[20] = test system: Haemophilus influenzae; test: Antibacterial activity against Haemophilus influenzae ATCC 49247 after 24 hrs by broth microdilution method; format: functional; settings: ATCC 49247, 24 h; outline: as §1
[21] = test system: Staphylococcus aureus; test: Antibacterial activity against Staphylococcus aureus ATCC 29213 after 24 hrs by broth microdilution method; format: functional; settings: ATCC 29213, 24 h; outline: as §1
[22] = test system: Klebsiella pneumoniae; test: Antibacterial activity against Klebsiella pneumoniae ARC1865 after 24 hrs by broth microdilution method; format: functional; settings: ARC1865, 24 h; outline: as §1

Chain of DNA topoisomerase 4 subunit B (P20083 whole entry, the tested form may be a part): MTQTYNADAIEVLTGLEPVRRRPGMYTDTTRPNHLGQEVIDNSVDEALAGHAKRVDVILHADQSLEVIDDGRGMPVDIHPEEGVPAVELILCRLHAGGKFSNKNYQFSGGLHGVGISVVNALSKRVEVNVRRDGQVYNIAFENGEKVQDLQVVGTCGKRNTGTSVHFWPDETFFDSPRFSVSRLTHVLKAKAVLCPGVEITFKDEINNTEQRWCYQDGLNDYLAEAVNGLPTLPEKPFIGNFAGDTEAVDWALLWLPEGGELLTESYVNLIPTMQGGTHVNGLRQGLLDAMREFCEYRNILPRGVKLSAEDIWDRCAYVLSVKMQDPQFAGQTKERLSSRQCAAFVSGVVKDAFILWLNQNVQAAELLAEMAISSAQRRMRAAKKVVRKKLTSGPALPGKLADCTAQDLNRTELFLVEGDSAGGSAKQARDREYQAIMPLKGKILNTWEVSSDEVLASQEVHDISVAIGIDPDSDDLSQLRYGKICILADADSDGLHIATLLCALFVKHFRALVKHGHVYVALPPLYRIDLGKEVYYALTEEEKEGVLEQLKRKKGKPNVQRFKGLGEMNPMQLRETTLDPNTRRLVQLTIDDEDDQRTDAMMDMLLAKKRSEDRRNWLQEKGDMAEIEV

Compound	MIC [1]	MIC [2]	MIC [3]	IC50 [5]	IC50 [6]	MIC [8]	GI50 [9]	pKa [10]	other results
CCNC(=O)Nc1cc(-c2nc(C(F)(F)F)cs2)c(-c2cc(-c3n[nH]c(=O)o3)cnc2N2CCC(N)CC2)cn1	> 50 µg/mL	> 50 µg/mL	9.2 µg/mL (≈ 16 µM)	23 nM	2 nM	1.15 µg/mL (≈ 2 µM)	–	–	pKa [4]: 6.8; pKa [7]: 9.5
CCNC(=O)Nc1cc(-c2nc(C(F)(F)F)cs2)c(-c2cc3ncccc3nc2N2CCN(C)CC2)cn1	> 100 µg/mL	16.8 µg/mL (≈ 31 µM)	1.08 µg/mL (≈ 1.99 µM)	400 nM	3 nM	1.08 µg/mL (≈ 1.99 µM)	> 50000 nM	7.4	–
CCNC(=O)Nc1cc(-c2nc(C(F)(F)F)cs2)c(-c2cncc(C(=O)O)c2)cn1	> 100 µg/mL	> 100 µg/mL	> 100 µg/mL	700 nM	6 nM	> 100 µg/mL	–	3.5	Ratio IC50 [11]: 100
CCNC(=O)Nc1cc(-c2nc(C(F)(F)F)cs2)c(-c2cc(C(=O)O)cnc2N2C3CCC2CN(C)C3)cn1	9 µg/mL (≈ 16 µM)	9 µg/mL (≈ 16 µM)	1.12 µg/mL (≈ 1.99 µM)	8 nM	6 nM	4.48 µg/mL (≈ 7.98 µM)	> 50000 nM	–	pKa [4]: 3.5; pKa [7]: 7.4
CCNC(=O)Nc1cc(-c2nc(C(F)(F)F)cs2)c(-c2cc3ncccc3nc2N2C3CC2CN(C)C3)cn1	> 60 µg/mL	17.2 µg/mL (≈ 31 µM)	2.21 µg/mL (≈ 3.98 µM)	200 nM	5 nM	1.1 µg/mL (≈ 1.98 µM)	> 50000 nM	7.6	–
CCNC(=O)Nc1cc(-c2nc(C(F)(F)F)cs2)c(-c2cc3ncccc3nc2N2[C@@H]3CC[C@H]2C[C@@H](N)C3)cn1	35.5 µg/mL (≈ 62.5 µM)	4.54 µg/mL (≈ 7.98 µM)	0.56 µg/mL (≈ 0.985 µM)	24 nM	3 nM	0.56 µg/mL (≈ 0.985 µM)	> 40000 nM	9.2	–
CCNC(=O)Nc1cc(-c2nc(C(F)(F)F)cs2)c(-c2cc3ncccc3nc2N2CC3CCC2CN3)cn1 (configuration not stated)	> 60 µg/mL	8.87 µg/mL (≈ 16 µM)	1.1 µg/mL (≈ 1.98 µM)	21 nM	8 nM	0.55 µg/mL (≈ 0.992 µM)	–	9.2	–
CC(C)(O/N=C(\C(=O)N[C@@H]1C(=O)N2C(C(=O)[O-])=C(C[n+]3ccccc3)CS[C@H]12)c1csc(N)n1)C(=O)O [CEFTAZIDIME]	–	–	–	–	–	–	–	–	MIC [12]: > 32 µg/mL; MIC [13]: > 32 µg/mL; MIC [14]: > 32 µg/mL; MIC [15]: > 32 µg/mL; MIC [16]: 16 µg/mL; MIC [17]: 0.5 µg/mL (≈ 0.915 µM); MIC [18]: > 32 µg/mL; MIC [19]: > 32 µg/mL; MIC [20]: 0.25 µg/mL (≈ 0.457 µM); MIC [21]: 16 µg/mL (≈ 29.3 µM); MIC [22]: 0.25 µg/mL (≈ 0.457 µM)

Source: ChEMBL document CHEMBL4270612, “Discovery of dual GyrB/ParE inhibitors active against Gram-negative bacteria” (Eur J Med Chem, 2018)
